These results are taken from paper PMC6905387 (ACS chemical biology, 2018).

The target of data set [1] is T1, SmTGR (Schistosoma mansoni, UniProt Q962Y6).
T1 sequence (Q962Y6 1-598): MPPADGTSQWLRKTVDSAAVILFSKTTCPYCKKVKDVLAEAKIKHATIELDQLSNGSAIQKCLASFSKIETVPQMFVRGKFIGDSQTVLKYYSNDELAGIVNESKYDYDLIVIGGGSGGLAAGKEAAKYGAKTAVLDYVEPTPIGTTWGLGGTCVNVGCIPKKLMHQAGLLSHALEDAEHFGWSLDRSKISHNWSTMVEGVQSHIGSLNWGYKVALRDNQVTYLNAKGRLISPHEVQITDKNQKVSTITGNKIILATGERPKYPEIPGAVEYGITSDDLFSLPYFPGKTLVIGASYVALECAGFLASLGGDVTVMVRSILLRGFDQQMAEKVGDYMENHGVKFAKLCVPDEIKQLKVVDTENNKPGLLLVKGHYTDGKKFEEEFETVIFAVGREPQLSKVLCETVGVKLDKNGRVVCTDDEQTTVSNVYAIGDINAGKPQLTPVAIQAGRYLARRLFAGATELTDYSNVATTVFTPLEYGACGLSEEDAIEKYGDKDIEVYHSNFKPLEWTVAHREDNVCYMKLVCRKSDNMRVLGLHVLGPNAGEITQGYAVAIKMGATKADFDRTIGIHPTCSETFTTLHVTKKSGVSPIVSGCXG
In words: SmTGR enzymatic assay. The format is biochemical.

For another data set, the system named is schistosomula. In words: Schistosomicidal activity against ex vivo schistosomula. Set-up: species or system Schistosoma mansoni. A digest of the protocol:
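Schistosomula were made by mechanical transformation of cercariae from infected Biomphalaria glabrata, then isolated on a Percoll gradient. They were cultured for 24 hr in M-199 with 10% fetal calf serum before test compound was added. Untreated larvae served as controls. Survival was followed by daily observation, and larvae without movement were scored dead.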

Another data set has as its system adult worms. As to the kind of experiment: Schistosomicidal activity against ex vivo adult worms. Also on record: species or system Schistosoma mansoni. An outline of the steps:
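Adult Schistosoma mansoni were perfused from mice seven weeks after infection. They were cultured for 24 hr in RPMI with 10% fetal calf serum, 10 mM glutamine and 1X penicillin/streptomycin before test compound was added. Untreated worms served as controls. Worms were checked daily and scored dead when no movement was seen.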

Data set [2] has as its target T1, SmTGR. As to the kind of experiment: Steady state experiments varying NADPH at saturating DTNB. In kind it is biochemical.
For another data set, the target named is T2, hGR (Homo sapiens, UniProt P00390).
T2 sequence (P00390 44-522): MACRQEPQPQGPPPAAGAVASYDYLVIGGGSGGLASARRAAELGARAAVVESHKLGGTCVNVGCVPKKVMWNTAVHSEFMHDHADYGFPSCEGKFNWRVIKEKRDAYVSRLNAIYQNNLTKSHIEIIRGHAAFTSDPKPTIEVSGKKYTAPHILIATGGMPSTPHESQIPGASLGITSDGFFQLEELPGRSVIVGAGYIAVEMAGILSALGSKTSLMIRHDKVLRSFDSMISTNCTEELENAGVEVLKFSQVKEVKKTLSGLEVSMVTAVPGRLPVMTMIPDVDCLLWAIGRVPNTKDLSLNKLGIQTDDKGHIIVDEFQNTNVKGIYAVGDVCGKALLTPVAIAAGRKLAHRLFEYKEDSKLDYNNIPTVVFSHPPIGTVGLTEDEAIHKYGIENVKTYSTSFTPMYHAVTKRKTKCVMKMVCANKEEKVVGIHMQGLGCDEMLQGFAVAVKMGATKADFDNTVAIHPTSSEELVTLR
As to the kind of experiment: Activity against human glutathione reductase. In kind it is biochemical. Conditions: results not shown.

Data set [3] concerns Mammalian TrxR. Conditions: ref Bioassays AID 588453 and AID 588456, cited from earlier work.
The test system of data set [4] is Mammalian TrxR. As to the kind of experiment: Mammalian TrxR inhibition. The format is biochemical. The conditions noted are these: in words.
The test system of data set [5] is TGR activity in treated worms. As to the kind of experiment: Inhibition of TGR in treated ex vivo worms. Also on record: species or system Schistosoma mansoni. The conditions noted are these: adult worms cultured with 50 μM compound, versus DMSO-treated worms.
Data set [6] in a line: Behaviour of compound in worm culture medium. The format is physicochemical.

Structures are written as SMILES. “Also recorded” adds a separate entry of the source.

For orientation: IC50 means the concentration needed to halve the response being measured. `O=C(O)c1ccc2ccccc2c1` [CID: 7123, 2-Naphthoic acid]: the IC50 against SmTGR [1] is 1100 µM.

In the case of `O=C(O)c1ccc2ncccc2n1` [CID: 12426408, 1,5-Naphthyridine-2-carboxylic acid], it took 2600 µM to reach half-maximal inhibition on SmTGR [1] (IC50).

For `O=C(O)c1ccc(CN2CCN(CCO)CC2)nc1` [CID: 80159879, 6-((4-(2-Hydroxyethyl)piperazin-1-yl)methyl)nicotinic acid], the IC50 against SmTGR [1] was 4400 µM.

As to `O=C(O)c1ccc2cccnc2n1` [Compound 1, 1,8-naphthyridine-2-carboxylate], the Schistosomula killed with schistosomula (10 μM, in five days) stood at 0%; with schistosomula (50 μM, in five days), 11%. Moreover, the Adult worms killed with adult worms (10 μM, in five days) is reported as 0%; in the data set on adult worms (50 μM, in five days), 13%. Moreover, the “Inhibition mechanism versus NADPH” value at SmTGR [2] (NADPH 0.01 to 1 mM, DTNB 3 mM) is “mixed competitive inhibition mechanism”. Further, the “KIS, binding of inhibitor to NADPH-bound enzyme (estimated)” value on SmTGR [2] (at 3 mM DTNB) is recorded as 4.8 mM. Moreover, the “Activity against hGR” value at hGR is “no detectable activity”. Also, the “Inhibition of mammalian hTrxR (in words)” value in the data set with Mammalian TrxR [3] is recorded as “does not inhibit; also recorded: undetectable inhibition”. In addition, the “Mammalian TrxR IC50” value in the data set with Mammalian TrxR [3] was “Inactive”. Moreover, the “Selectivity for SmTGR over hTrxR” value with Mammalian TrxR [4] is reported as “high selectivity”.

Regarding `OCCN1CCN(CCO)CC1` [Compound 2, 1,4-bis(2-hydroxyethyl)piperazine], on SmTGR [1] (6-His-tagged SmTGRwt 20 nM, 10 min preincubation with NADPH 100 μM, DTNB 3 mM), the “SmTGR IC50” value is “inactive”.

As to `NCCCCN1CCN(CCO)CC1` [Compound 3, 2-[4-(4-aminobutyl)piperazin-1-yl]ethanol], the concentration for half-maximal inhibition (IC50) at SmTGR [1] was > 10000 µM.

On SmTGR [1], `O=S(=O)(O)CCN1CCN(CCO)CC1` [Compound 4, 4-(2-Hydroxyethyl)-1-piperazineethanesulfonic acid] gave an IC50 of 3300 µM.

Turning to `OCCN1CCN(Cc2cc(Cl)c3cccnc3c2O)CC1` [Compound 5, 5-chloro-7-((4-(2-hydroxyethyl)piperazin-1-yl)methyl)quinolin-8-ol], in the data set on schistosomula (10 μM, in five days), the Schistosomula killed came out at 80%. Besides, the Schistosomula killed entry with schistosomula (50 μM, in 24 hr) is given as “killed all schistosomula”. Also, the Adult worms killed in the data set on adult worms (10 μM, in five days) is reported as 27%. The Adult worms killed in the data set with adult worms (50 μM, in five days) is 88%. Further, in the data set with Mammalian TrxR [3], the “Inhibition of mammalian hTrxR (in words)” value is on record as “undetectable inhibition” and the “Mammalian TrxR IC50” value was “Inactive”. In data set [5], the “GR (GSH disulfide reduction) activity in treated worms” value is reported as “significant inhibition” and the “TrxR (DTNB reduction) activity in treated worms” value is “significant inhibition”. The same molecule displayed an IC50 on SmTGR [1] of 120 µM. For the same molecule, the “Selectivity for SmTGR over hTrxR” value in the data set with Mammalian TrxR [4] is listed as “high selectivity”.

Take `CCOC(=O)c1c(C)oc2c1c(CN1CCN(CCO)CC1)c(O)c1ccccc12` [Compound 6, ethyl 5-hydroxy-4-{[4-(2-hydroxyethyl)piperazin-1-yl]methyl}−2-methylnaphtho[1,2-b]furan-3-carboxylate]: the “Solubility behaviour in culture medium” value in data set [6] is “initially precipitated in the culture medium then slowly dissolved over the following hours”. Moreover, the Schistosomula killed is recorded as 100% with schistosomula (10 μM, in five days) and “killed all schistosomula” in the data set with schistosomula (50 μM, in 24 hr). Moreover, the Adult worms killed with adult worms (10 μM, in five days) was determined as 9%; in the data set with adult worms (50 μM, in four days), 100%. Also, the 50% inhibitory concentration (IC50) is 1.12 µM with Mammalian TrxR [3] (read-out: Mammalian TrxR IC50) and 0.06 µM against SmTGR [1]. Moreover, the “GR (GSH disulfide reduction) activity in treated worms” value in [5] was “significant inhibition”. In addition, the “TrxR (DTNB reduction) activity in treated worms” value in data set [5] is reported as “significant inhibition”. Further, the “Fold more potent than 5 (SmTGR IC50)” value at SmTGR [1] (IC50 of 6 compared with IC50 of 5) is 2000 fold. In the data set with Mammalian TrxR [4], the “Selectivity for SmTGR over hTrxR” value is “high selectivity”.
